Experimental data taken from ChEMBL document CHEMBL1142150, “Inhibitors of nonhousekeeping functions of the apicoplast defy delayed death in Plasmodium falciparum” (Antimicrob Agents Chemother, 2007).
pIC50: −log10 of the molar value. Values after ≈ are worked out from the molar mass of the structure shown. Active and inactive are the calls of the source. No cut-off for these calls is given here.

What was measured:
Plasmodium falciparum [1] = assay: Reduced apicoplast DNA/nuclear DNA ratio in Plasmodium falciparum FCK2 at 25 uM after 72 hrs by competitive PCR; format: functional, organism-based
Plasmodium falciparum [2] = assay: Inhibition of Plasmodium falciparum FCK2 growth as [3H]hypoxanthine uptake after 48 hrs; format: functional, organism-based
Outline: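 Ring-synchronized FCK2 in human O+ erythrocytes, 2 to 3% hematocrit, 1 to 2% initial parasitemia. Cultured 48 h with [3H]hypoxanthine and a range of inhibitor concentrations, inhibitor refreshed in new medium every 24 h, in duplicate. Cells harvested onto glass fibre filters for scintillation counting. IC50/MIC90 from nonlinear fit of parasitemia relative to untreated (100%) against log concentration.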

Plasmodium falciparum [3] = assay: Inhibition of Plasmodium falciparum FCK2 growth as [3H]hypoxanthine uptake after 96 hrs; format: functional, organism-based
Outline: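 Ring-synchronized FCK2 at 2 to 3% hematocrit, 1 to 2% initial parasitemia, exposed to a range of inhibitor concentrations for the first 48 h only, in duplicate. [3H]hypoxanthine then added for a further 48 h, followed by harvest and scintillation counting. IC50/MIC90 from nonlinear fit of parasitemia relative to untreated (100%) against log concentration.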

Plasmodium falciparum [4] = assay: Decrease in Plasmodium falciparum FCK2 in erythrocytes at 50 uM after 84 hrs; format: functional, organism-based
Outline: (§1)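 Ring-stage synchronized FCK2 in human O+ erythrocytes at 10% hematocrit and 3% starting parasitemia, with medium changed every 24 h. Inhibitor was present either throughout (96 h) or for the first 48 h only, in triplicate. Giemsa thin smears were read every 12 h, counting at least 10 fields of about 200 cells. Parasitemia is infected RBC over total RBC; parasites lacking an intact membrane or stained cytoplasm were scored dead.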

Plasmodium falciparum [5] = assay: Reduction in Plasmodium falciparum FCK2 in human blood cell culture after 96 hrs; format: functional; design: scale not given: the % may be the effect or the level left
Outline: (§2)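 Ring-stage synchronized FCK2 (2–3% hematocrit, 1–2% parasitemia) was treated with an inhibitor dilution series for the first 48 h only, in duplicate. [3H]hypoxanthine was then added for a further 48 h (96 h total) before filter harvest and scintillation counting. Percent parasitemia was set relative to untreated controls, and IC50/MIC90 were fitted by nonlinear regression against log concentration.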

Plasmodium falciparum [6] = assay: Reduction in Plasmodium falciparum FCK2 in human erythrocyte culture after 48 hrs; format: functional, organism-based
Outline: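 FCK2 synchronized with sorbitol, at ring stage, in O+ erythrocytes (2–3% hematocrit, 1–2% parasitemia). Cells were exposed to an inhibitor dilution series with [3H]hypoxanthine for 48 h, with fresh inhibitor every 24 h, in duplicate. Harvested onto glass-fiber filters for scintillation counting. Parasitemia was taken relative to untreated (100%), and IC50/MIC90 were fitted by nonlinear regression against log concentration.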

Plasmodium falciparum [7] = assay: Reduced apicoplast DNA/nuclear DNA ratio in Plasmodium falciparum FCK2 at 100 nM after 72 hrs by competitive PCR; format: functional, organism-based
Plasmodium falciparum [8] = assay: Reduced apicoplast genome copy number in Plasmodium falciparum FCK2 after 96 hrs; format: functional
Plasmodium falciparum [9] = assay: Reduced apicoplast DNA/nuclear DNA ratio in Plasmodium falciparum FCK2 at 10 uM after 72 hrs by competitive PCR; format: functional
Plasmodium falciparum [10] = assay: Inhibition of fatty acid biosynthesis in Plasmodium falciparum FCK2 as [1,2-14C]acetate uptake during first asexual cycle at 10 uM after 24 hrs; format: functional, organism-based
Plasmodium falciparum [11] = assay: Decrease in Plasmodium falciparum FCK2 in erythrocytes at 5 uM after 84 hrs; format: functional, organism-based; outline: as §1
Plasmodium falciparum [12] = assay: Reduced apicoplast genome copy number in Plasmodium falciparum FCK2 after 48 hrs; format: functional
Plasmodium falciparum [13] = assay: Reduced apicoplast DNA/nuclear DNA ratio in Plasmodium falciparum FCK2 at 500 uM after 72 hrs by competitive PCR; format: functional, organism-based
Plasmodium falciparum [14] = assay: Inhibition of Plasmodium falciparum FCK2 second cycle growth in erythrocytes at 48 hrs; format: functional, organism-based; outline: as §2
Plasmodium falciparum [15] = assay: Reduced apicoplast DNA/nuclear DNA ratio in Plasmodium falciparum FCK2 at 1 mM after 72 hrs by competitive PCR; format: functional, organism-based
Outline: (§3)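 FCK2 cultures were treated for 72 h, then saponin-lysed, and genomic DNA was kit-purified. Competitive PCR for eftu (apicoplast) and fabI (nuclear) used deletion-mutant plasmid standards diluted in calf thymus DNA, run for 25 cycles at 95/50/72°C. Products were quantified by ethidium-stained gel densitometry, and copy number was taken at equal band intensity. Groups were compared by two-tailed Student t test.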

Plasmodium falciparum [16] = assay: Reduced apicoplast DNA/nuclear DNA ratio in Plasmodium falciparum FCK2 at 100 uM after 72 hrs by competitive PCR; format: functional; outline: as §3
Plasmodium falciparum [17] = assay: Inhibition of fatty acid biosynthesis in Plasmodium falciparum FCK2 as decreased [1,2-14C]acetate uptake at 10 uM after 2 hrs; format: functional, organism-based

Compound | pIC50 (Plasmodium falciparum [2]) | MIC90 (Plasmodium falciparum [2]) | pIC50 (Plasmodium falciparum [3]) | MIC90 (Plasmodium falciparum [3]) | further results
Oc1ccc(Cl)cc1Oc1ccc(Cl)c2cccnc12 | – | – | – | – | Activity (Plasmodium falciparum [1]): inactive
O=C(O)c1cc(Oc2ccc(C(F)(F)F)cc2Cl)ccc1[N+](=O)[O-] [ACIFLUORFEN] | 3.28 | 871 µM (≈ 315 µg/mL) | 3.34 | 692 µM (≈ 250 µg/mL) | –
C/C=C/C/C=C/CCC(=O)[C@H]1O[C@H]1C(N)=O [CERULENIN] | 4.82 | 64.9 µM (≈ 14.5 µg/mL) | 4.77 | 52.3 µM (≈ 11.7 µg/mL) | –
O=C(N[C@H](CO)[C@H](O)c1ccc([N+](=O)[O-])cc1)C(Cl)Cl [CHLORAMPHENICOL] | 3.38 | 1020 µM (≈ 331 µg/mL) | 4.95 | 190 µM (≈ 61.6 µg/mL) | Activity (Plasmodium falciparum [4]): inactive; Activity (Plasmodium falciparum [5]): 10%; Activity (Plasmodium falciparum [6]): inactive
CCN(CC)CCCC(C)Nc1ccnc2cc(Cl)ccc12 (stereo unspecified) [CHLOROQUINE] | – | 0.011 µM (≈ 0.00352 µg/mL) | – | 0.011 µM (≈ 0.00352 µg/mL) | Activity (Plasmodium falciparum [7]): inactive
CCC[C@@H]1C[C@@H](C(=O)N[C@@H]([C@H]2O[C@H](SC)[C@H](O)[C@@H](O)[C@H]2O)[C@H](C)Cl)N(C)C1 [CLINDAMYCIN] | 3.54 | 537 µM (≈ 228 µg/mL) | 8.89 | 6 µM (≈ 2.55 µg/mL) | Activity (Plasmodium falciparum [8]): 0.42; Activity (Plasmodium falciparum [9]): 0.4; Activity (Plasmodium falciparum [10]): inactive; Activity (Plasmodium falciparum [11]): inactive; Activity (Plasmodium falciparum [5]): 10%; Activity (Plasmodium falciparum [6]): inactive; Activity (Plasmodium falciparum [12]): 0.65
C[C@@H]1C[C@@H]([C@H](O)CC2CC(=O)NC(=O)C2)C(=O)[C@@H](C)C1 [CYCLOHEXIMIDE] | 6.82 | 0.73 µM (≈ 0.205 µg/mL) | 7.00 | 0.48 µM (≈ 0.135 µg/mL) | Activity (Plasmodium falciparum [7]): inactive
CC(Oc1ccc(Oc2ccc(C(F)(F)F)cn2)cc1)C(=O)O (stereo unspecified) [FLUAZIFOP] | 2.81 | 6920 µM (≈ 2260 µg/mL) | 2.83 | 5750 µM (≈ 1880 µg/mL) | –
CC(Oc1ccc(Oc2ncc(C(F)(F)F)cc2Cl)cc1)C(=O)O (stereo unspecified) [HALOXYFOP] | 3.97 | 346 µM (≈ 125 µg/mL) | 4.01 | 346 µM (≈ 125 µg/mL) | Activity (Plasmodium falciparum [13]): inactive
CC(Oc1ccc(Oc2cnc3cc(Cl)ccc3n2)cc1)C(=O)O (stereo unspecified) [QUIZALOFOP] | 3.24 | 3090 µM (≈ 1070 µg/mL) | 3.17 | 1950 µM (≈ 672 µg/mL) | –
C[C@@H]1C[C@H]2O[C@@H]2/C=C\C=C\C(=O)Cc2c(Cl)c(O)cc(O)c2C(=O)O1 [RADICICOL] | 5.14 | 46.8 µM (≈ 17.1 µg/mL) | 5.25 | 60.2 µM (≈ 22 µg/mL) | –
CO[C@H]1/C=C/O[C@@]2(C)Oc3c(C)c(O)c4c(O)c(c(/C=N/N5CCN(C)CC5)c(O)c4c3C2=O)NC(=O)/C(C)=C\C=C\[C@H](C)[C@H](O)[C@@H](C)[C@@H](O)[C@@H](C)[C@H](OC(C)=O)[C@@H]1C [RIFAMPIN] | 5.38 | 110 µM (≈ 90.2 µg/mL) | 6.72 | 2 µM (≈ 1.65 µg/mL) | Activity (Plasmodium falciparum [11]): Active; Activity (Plasmodium falciparum [14]): Active; Activity (Plasmodium falciparum [5]): 10%; Activity (Plasmodium falciparum [6]): inactive
CC(=O)CC(=O)CCC(=O)O [SUCCINYLACETONE] | 1.75 | 58900 µM (≈ 9310 µg/mL) | 1.76 | 51300 µM (≈ 8110 µg/mL) | Activity (Plasmodium falciparum [15]): inactive
CN(C)[C@@H]1C(O)=C(C(N)=O)C(=O)[C@@]2(O)C(O)=C3C(=O)c4c(O)cccc4[C@@](C)(O)[C@H]3C[C@@H]12 [TETRACYCLINE] | 3.87 | 562 µM (≈ 250 µg/mL) | 5.66 | 26.9 µM (≈ 12 µg/mL) | Activity (Plasmodium falciparum [16]): 0.1; Activity (Plasmodium falciparum [4]): Active; Activity (Plasmodium falciparum [14]): Active; Activity (Plasmodium falciparum [5]): 10%; Activity (Plasmodium falciparum [6]): inactive
Oc1cc(Cl)ccc1Oc1ccc(Cl)cc1Cl [TRICLOSAN] | 5.96 | 15.8 µM (≈ 4.57 µg/mL) | 5.92 | 10.2 µM (≈ 2.95 µg/mL) | Activity (Plasmodium falciparum [8]): inactive; Activity (Plasmodium falciparum [17]): Active; Activity (Plasmodium falciparum [12]): inactive
